# Data: ChEMBL document CHEMBL1146240 (J Med Chem, 2007)
# Active and inactive are the calls of the source. No cut-off for these calls is given here.
# Tests used:
# [1] = Cytotoxicity against HECPP cells assessed as reduction of cell viability at 600 ug/mL after 24 hrs by MTT assay; type: cell-based; details: mouse
# In short: (§1)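 HECPP murine endothelial cells in M199 with 10% FCS, 37 °C, 5% CO₂. Seeded at 10⁵ cells/well, incubated overnight, then exposed to compound for 24 h. MTT added for 2 h and formazan dissolved in 0.04 N HCl/isopropanol. Absorbance read at 550 nm with 630 nm reference, expressed as percent of metabolically active cells.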
# Splenocyte [2] = assay: Induction of TNF secretion in mouse splenocytes at 100 ug/mL after 4 hrs; type: functional
# In short: (§2)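 Primary male mouse splenocytes, RBC-lysed, plated at 3 × 10⁶ cells/well in Alpha-MEM with 10% FCS. Treated with compound for 4 h at 37 °C. Supernatant TNF measured by ELISA, each sample in duplicate, with triplicate wells per condition. Mean ± SEM reported.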
# HECPP [3] = assay: Activation of NF-kappaB in HECPP cells at 300 ug/mL; type: functional, cell-based; details: Mus musculus
# In short: (§3)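 HECPP murine endothelial cells (2.5 × 10⁷) exposed to compound for 2 h. Nuclear extracts prepared, and 5 µg nuclear protein incubated with poly(dI/dC) on ice for 10 min. A ³²P-labeled κ-enhancer NF-κB consensus oligonucleotide was then added. Complexes were resolved on a 4% polyacrylamide gel in 0.25× TBE at 150 V for 2 h, then read by autoradiography (EMSA).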
# MC-38 (Mus musculus) [4] = assay: Induction of hemorrhagic necrosis in colon 38 tumor bearing C57B1/6 mouse at 200 mg/kg, ip after 24 hrs relative to control; details: route intraperitoneal
# HECPP [5] = assay: Activation of NF-kappaB in HECPP cells at 1000 ug/mL; type: functional, cell-based; details: Mus musculus; in short: as §3
# [6] = Cytotoxicity against HECPP cells assessed as reduction of cell viability at 300 ug/mL after 24 hrs by MTT assay; type: cell-based; details: mouse; in short: as §1
# [7] = Induction of TNF production in murine splenocytes at 100 ug/mL
# HECPP [8] = assay: Activation of NF-kappaB in HECPP cells at 30 ug/mL; type: functional, cell-based; details: Mus musculus; in short: as §3
# MC-38 (Mus musculus) [9] = assay: Induction of hemorrhagic necrosis in colon 38 tumor bearing C57B1/6 mouse at 190 mg/kg, ip after 24 hrs relative to control; details: route intraperitoneal
# Splenocyte [10] = assay: Induction of TNF secretion in mouse splenocytes at 30 ug/mL after 4 hrs; type: functional; in short: as §2
# HECPP [11] = assay: Activation of NF-kappaB in HECPP cells at 10 ug/mL; type: functional, cell-based; details: Mus musculus; in short: as §3
# MC-38 (Mus musculus) [12] = assay: Induction of hemorrhagic necrosis in colon 38 tumor bearing C57B1/6 mouse at 25 mg/kg, ip after 24 hrs relative to control; details: route intraperitoneal
# Splenocyte [13] = assay: Induction of TNF secretion in mouse splenocytes at 10 ug/mL after 4 hrs; type: functional; in short: as §2
structure (smiles),measurement,setting,value
[N-]=[N+]=Nc1cccc2c(=O)c3cccc(CC(=O)O)c3oc12,Activity,[1],50%
same,Activity,Splenocyte [2],110 pg/mL
same,Activity,HECPP [3],Active
same,Activity,MC-38 (Mus musculus) [4],>95%
same,Activity,HECPP [5],Active
Cc1ccc2c(=O)c3cccc(CC(=O)O)c3oc2c1N=[N+]=[N-],Activity,[6],50%
same,TNF production,[7],<50 pg/mL
same,Activity,HECPP [8],Active
same,Activity,MC-38 (Mus musculus) [9],>95%
same,Activity,Splenocyte [10],<50 pg/mL
Cc1ccc2c(=O)c3cccc(CC(=O)O)c3oc2c1C [VADIMEZAN],Activity,HECPP [11],Active
same,Activity,MC-38 (Mus musculus) [12],>95%
same,Activity,Splenocyte [13],180 pg/mL
